# Laboratory results: ChEMBL document CHEMBL1129331, “Synthesis and physicochemical, biological, and pharmacological properties of new bile acids amidated with cyclic amino acids” (J Med Chem, 1996)
# How the values were obtained:
# [1] = Water solubility was determined; assay type: ADME; settings: read-out: WS
# In short: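 Protonated form; measured on saturated solutions at pH 1.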
# [2] = (§1) Partition coefficient (logP); assay type: physicochemical; settings: octanol/water
# In short: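 Octanol/water partition coefficient of the protonated species, calculated rather than measured.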
# Rattus norvegicus [3] = test: Secretion of cholesterol in Bile Fistula rats after the iv administration of compound, expressed as the residual secretion rate; assay type: ADME, organism-based; settings: in vivo
# In short: (§2)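 Male Sprague-Dawley rats (300-330 g), urethane-anesthetized, bile duct cannulated. After 1 h baseline, sodium salt infused via femoral vein at 10 μmol/min/kg for 1 h; bile collected at 15-min intervals for 3 h. Flow measured gravimetrically; bile acids, cholesterol and phospholipid measured enzymatically. Smax and Tmax read from secretion-time plots; Rs is the rate at hour 3. Mean ± SD, n=6.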
# Rattus norvegicus [4] = test: Secretion of phospholipid in Bile Fistula rats after the iv administration of compound, expressed as the residual secretion rate i; assay type: ADME, organism-based; settings: in vivo; in short: as §2
# Rattus norvegicus [5] = test: Secretion of Bile in Bile Fistula rats after the iv administration of compound, expressed as the residual secretion rate i; assay type: ADME, organism-based; settings: in vivo; in short: as §2
# [6] = Relative lipophilicity was determined; assay type: physicochemical; settings: C-18 reverse phase HPLC
# In short: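 C-18 reverse-phase HPLC run isocratically at 0.9 mL/min. Mobile phase 65% (v/v) aqueous methanol with 2 mM ammonium acetate, pH 7, so that all bile acids are fully ionized.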
# [7] = Acidity constant was determined; assay type: ADME
# Rattus norvegicus [8] = test: Secretion of Bile acids in Bile Fistula rats after the iv administration of compound, expressed as the residual secretion rate; assay type: ADME, organism-based; settings: in vivo; in short: as §2
# cholylglycine hydrolase = test: The compound was incubated with cholylglycine hydrolase and tested for determining the stability towards C-24 Deamination; assay type: ADME; settings: cholylglycine hydrolase
# [9] = Critical Micellar concentration was determined; assay type: ADME
# In short: (§3)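 Measured in water from surface tension, using the maximum bubble-pressure method.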
# [10] = Critical micellar pH was determined
# In short: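 20 mL of 50 mM bile salt solution titrated with 0.1 M HCl. CMpH is taken as the pH at which precipitate of the protonated form is first seen by turbidity at 500 nm. Confirmed by back-titration with 0.1 M NaOH until the suspension clears.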
# Rattus norvegicus [11] = test: Secretion of cholesterol in Bile Fistula rats after the iv administration of compound, expressed as the maximum secretion rate i; assay type: ADME, organism-based; settings: in vivo; in short: as §2
# Rattus norvegicus [12] = test: Secretion of phospholipid in Bile Fistula rats after the iv administration of compound, expressed as the maximum secretion rate i; assay type: ADME, organism-based; settings: in vivo; in short: as §2
# Rattus norvegicus [13] = test: Secretion of Bile in Bile Fistula rats after the iv administration of compound, expressed as the maximum secretion rate; assay type: ADME, organism-based; settings: in vivo; in short: as §2
# Rattus norvegicus [14] = test: Calcium output in Bile Fistula rats after iv coinfusion of TCDCA and compound.; assay type: ADME, organism-based; settings: in vivo
# In short: (§4)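 Bile fistula Sprague-Dawley rats (200-250 g). TCDCA and test bile acid given as sodium salts, coinfused via jugular vein, each at 8 μmol/min/kg for 1 h. Bile collected at 30-min intervals for 3 h. Calcium, ALP and LDH in bile measured enzymatically; bile acid composition by HPLC (65% methanol, 15 mM ammonium acetate, pH 5.4). Mean ± SD.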
# Rattus norvegicus [15] = test: Maximum biliary secretion rate of TCDCA after iv coinfusion in Bile fistula rats.; assay type: ADME, organism-based; settings: in vivo; in short: as §4
# Rattus norvegicus [16] = test: Secretion of Bile acids in Bile Fistula rats after the iv administration of compound, expressed as the maximum secretion rate i; assay type: ADME, organism-based; settings: in vivo; in short: as §2
# [17] = (§5) The compound was incubated with human stools and tested for determining the stability towards 7-dehydroxylation; assay type: ADME, organism-based
# In short: (§6)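 Homogenized fresh human stool (500 mg) in 5 mL chopped meat-glucose medium; bile acid added at 0.05 mM final; 37 °C. Sampled at 0–72 h and stopped with 30% KOH. Bile acids recovered by C-18 solid-phase extraction, then analyzed by TLC and by HPLC with 75% methanol/15 mM ammonium acetate, pH 5.4.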
# Rattus norvegicus [18] = test: Lactate dehydrogenase in Bile Fistula rats after iv coinfusion of TCDCA and compound.; assay type: ADME, organism-based; settings: in vivo; in short: as §4
# Rattus norvegicus [19] = test: Alkaline phosphatase in Bile Fistula rats after iv coinfusion of TCDCA and compound.; assay type: ADME, organism-based; settings: in vivo; in short: as §4
# Rattus norvegicus [20] = test: Maximum biliary secretion rate of bile acids after iv coinfusion in Bile fistula rats.; assay type: ADME, organism-based; settings: in vivo; in short: as §4
# Rattus norvegicus [21] = test: Bile flow in Bile Fistula rats after iv coinfusion of TCDCA and compound.; assay type: ADME, organism-based; settings: in vivo; in short: as §4
# [22] = The compound was incubated with human stools and tested for determining the stability towards C-24 Deamination; assay type: ADME, organism-based; settings: in the assay text read “7-dehydroxylation” for “C-24 Deamination”; in short: as §6
# Rattus norvegicus [23] = test: Secretion of Bile acids in Bile Fistula rats after the iv administration of compound, expressed as the maximum secretion rate; assay type: ADME, organism-based; settings: in vivo
# In short: (§7)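 Anaesthetised (ethyl carbamate) male Sprague-Dawley rats, 300-330 g, bile duct cannulated; after 1 h baseline, bile acid sodium salts infused via femoral vein at 10 μmol/min/kg for 1 h. Bile collected 3 h at 15 min intervals; flow gravimetric; BA, cholesterol, phospholipid by enzymatic assays. Smax, Tmax from secretion-vs-time plots; Rs = rate at third hour. n=6, mean ± SD.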
# [24] = as §1; assay type: physicochemical; settings: octanol/water; remark: listed apart in the source
# Rattus norvegicus [25] = test: Secretion of phospholipid in Bile Fistula rats after the iv administration of compound, expressed as the maximum secretion rate; assay type: ADME, organism-based; settings: in vivo; in short: as §7
# Rattus norvegicus [26] = test: Maximum biliary secretion rate of bile acids after iv confusion in Bile fistula rats.; assay type: ADME, organism-based; settings: in vivo
# Rattus norvegicus [27] = test: Secretion of Bile in Bile Fistula rats after the iv administration of compound, expressed as the residual secretion rate; assay type: ADME, organism-based; settings: in vivo; in short: as §7
# [28] = Critical Micellar concentration of the compound. was determined; assay type: ADME; in short: as §3
# [29] = as §5; assay type: ADME, organism-based; remark: listed apart in the source
# In short: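 Homogenised fresh human stool (500 mg) in 5 mL chopped meat-glucose medium with bile acid at 0.05 mM final, incubated at 37 °C; stopped with 30% KOH at 0, 4, 8, 16, 20, 24 and 72 h. Supernatant extracted on C-18 solid phase, analysed by TLC and HPLC (aqueous methanol 75%, 15 mM ammonium acetate, apparent pH 5.4).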
# Rattus norvegicus [30] = test: Secretion of phospholipid in Bile Fistula rats after the iv administration of compound, expressed as the residual secretion rate; assay type: ADME, organism-based; settings: in vivo; in short: as §7
# Rattus norvegicus [31] = test: Maximum biliary secretion rate of TCDCA after iv confusion in Bile fistula rats.; assay type: ADME, organism-based; settings: in vivo
Structure (SMILES),solubility [1] [µM],logP [2],Rs (Rattus norvegicus [3]) [nM/min/kg],Rs (Rattus norvegicus [4]) [µM/min/kg],Rs (Rattus norvegicus [5]) [mL/h/kg],rK [6],pKa [7],Rs (Rattus norvegicus [8]),half-life (cholylglycine hydrolase) [h],CMC [9] [mM],CMpH [10],Smax (Rattus norvegicus [11]) [nM/min/kg],Smax (Rattus norvegicus [12]) [µM/min/kg],Smax (Rattus norvegicus [13]) [mL/h/kg],Smax (Rattus norvegicus [14]),Smax (Rattus norvegicus [15]) [µM/min/kg],Smax (Rattus norvegicus [16]) [µM/min/kg],[LDH]max (Rattus norvegicus [18]) [UI l-1],[ALP]max (Rattus norvegicus [19]) [IU/L],Smax (Rattus norvegicus [21]) [mL/h/kg],also measured
CC(CCC(=O)N1CCC[C@@H]1C(=O)O)C1CC[C@H]2[C@@H]3[C@@H](O)CC4C[C@H](O)CC[C@]4(C)[C@H]3CC[C@]12C (stereo partly drawn),113,5.83,31,0.11,3,1.25,3.9,0.9 µM/min/kg,> 72,15,6,55,0.28,5.4,0.42 µmol/min/kg,5.43,6,16,32,5.16,half-life [17]: > 72 h; Smax (Rattus norvegicus [20]): 3.22 µM/min/kg
CC(CCC(=O)N1CCC[C@@H]1C(=O)O)C1CC[C@H]2[C@@H]3[C@H](O)[C@H](O)C4C[C@H](O)CC[C@]4(C)[C@H]3CC[C@]12C (stereo partly drawn),60,3.71,23,0.26,2.28,0.85,3.9,1.8 µM/min/kg,> 72,30,6.6,52,0.28,3.6,0.39 µM/min/kg,5.07,6,48,34,6,half-life [22]: > 72 h; Smax (Rattus norvegicus [20]): 3.41 µM/min/kg
C[C@H](CCC(=O)O)[C@H]1CC[C@H]2[C@@H]3[C@@H](O)C[C@@H]4C[C@H](O)CC[C@]4(C)[C@H]3CC[C@]12C [URSODIOL],8,,24,,,1,,0.0008 µM/min/g,,,8.4,55,,6.96,0.00018 µM/min/g,,,115,217,4.32,Smax (Rattus norvegicus [23]): 0.0042 µM/min/g; logP [24]: 5.69; Smax (Rattus norvegicus [25]): 0.00026 µM/min/g; Smax (Rattus norvegicus [26]): 1.72 µM/min/kg; Rs (Rattus norvegicus [27]): 2.82 mL/h/kg; CMC [28]: 26 mM; half-life [29]: 2 h; Rs (Rattus norvegicus [30]): 0.00012 µM/min/g; Smax (Rattus norvegicus [31]): 1.56 µM/min/kg
CC(CCC(=O)N1CCC[C@H]1C(=O)O)C1CC[C@H]2[C@@H]3[C@@H](O)CC4C[C@H](O)CC[C@]4(C)[C@H]3CC[C@]12C (stereo partly drawn),59,4.41,28,0.09,3.06,0.92,3.9,1.6 µM/min/kg,> 72,7,6,52,0.2,3.9,0.38 µM/min/kg,3.64,7.9,71,30,5.82,half-life [17]: > 72 h; Smax (Rattus norvegicus [20]): 2.07 µM/min/kg
CC(CCC(=O)N1C[C@@H](O)C[C@@H]1C(=O)O)C1CC[C@H]2[C@@H]3[C@@H](O)CC4C[C@H](O)CC[C@]4(C)[C@H]3CC[C@]12C (stereo partly drawn),250,3.59,31,0.12,2.76,0.6,3.1,0.9 µM/min/kg,> 72,10,4.7,68,0.25,5.82,0.37 µM/min/kg,4.98,6.3,10,31,5.4,half-life [17]: > 72 h; Smax (Rattus norvegicus [20]): 3.27 µM/min/kg
